Results as given in ChEMBL document CHEMBL3860041, “Synthesis, biological evaluation and molecular modeling study of some new methoxylated 2-benzylthio-quinazoline-4(3H)-ones as nonclassical antifolates” (Bioorg Med Chem Lett, 2016).

Experiments:
[1] = Growth inhibition of human MDA-MB-231 cells at 10 uM after 48 hrs by SRB assay relative to control; assay type: functional; conditions: MDA-MB-231, 48 h, read-out: GI
Outline: (§1)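 NCI 60-cell-line panel, nine tumor subpanels; compounds tested at a single dose of 10 μM in the primary screen.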

[2] = Growth inhibition of human UO31 cells at 10 uM after 48 hrs by SRB assay relative to control; assay type: functional; conditions: UO-31, 48 h, read-out: GI
Outline: (§2)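 Primary screen across the full NCI 60 human tumour cell line panel, which covers nine tumour subpanels. A single dose of 10 μM was applied to each line, and growth was recorded for each cell line.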

[3] = Growth inhibition of human LOXIMVI cells at 10 uM after 48 hrs by SRB assay relative to control; assay type: functional; conditions: LOX IMVI, read-out: GI; outline: as §1
[4] = Growth inhibition of human OVCAR4 cells at 10 uM after 48 hrs by SRB assay relative to control; assay type: functional; conditions: OVCAR-4, 48 h, read-out: GI; outline: as §1
[5] = Growth inhibition of human colon cancer cells after 48 hrs by SRB assay; assay type: functional; conditions: Cancer cell lines
Outline: (§3)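 Follow-up NCI panel testing over a 5-log dose range for each cell line. GI50, TGI and LC50 were monitored, with 5-fluorouracil run as the positive control. Values are grouped by tumour subpanel.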

[6] = Growth inhibition of human A498 cells at 10 uM after 48 hrs by SRB assay relative to control; assay type: functional; conditions: A498, 48 h, read-out: GI; outline: as §1
Cancer cell lines [7] = experiment: Potency index, ratio of 5-fluorouracil GI50 to compound GI50 for human ovarian cancer cells; assay type: functional
Outline: (§4)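 GI50 for each cell line came from NCI panel testing over a 5-log dose range, with 5-fluorouracil tested alongside as the reference drug. The index relates the 5-fluorouracil GI50 to the compound GI50 within each tumour subpanel.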

[8] = Growth inhibition of human HOP92 cells at 10 uM after 48 hrs by SRB assay relative to control; assay type: functional; conditions: HOP-92, 48 h, read-out: GI; outline: as §1
[9] = Growth inhibition of human RXF393 cells at 10 uM after 48 hrs by SRB assay relative to control; assay type: functional; conditions: RXF 393, 48 h, read-out: GI; outline: as §1
[10] = Growth inhibition of human UACC62 cells at 10 uM after 48 hrs by SRB assay relative to control; assay type: functional; conditions: UACC-62, 48 h, read-out: GI; outline: as §2
Dihydrofolate reductase = target: T1, Dihydrofolate reductase (Bos taurus, UniProt P00376); experiment: Inhibition of bovine liver DHFR preincubated for 2 mins followed by addition of FH2 as substrate and NADPH
T1 sequence (P00376 whole entry): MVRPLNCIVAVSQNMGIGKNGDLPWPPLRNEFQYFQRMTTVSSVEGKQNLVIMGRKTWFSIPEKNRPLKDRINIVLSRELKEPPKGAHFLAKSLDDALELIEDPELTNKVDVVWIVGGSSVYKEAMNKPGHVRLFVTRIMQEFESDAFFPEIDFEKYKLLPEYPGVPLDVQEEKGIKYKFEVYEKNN

[11] = Growth inhibition of human HT-29 cells at 10 uM after 48 hrs by SRB assay relative to control; assay type: functional; conditions: HT-29, 48 h, read-out: GI; outline: as §1
[12] = Growth inhibition of human OVCAR8 cells at 10 uM after 48 hrs by SRB assay relative to control; assay type: functional; conditions: OVCAR-8, 48 h, read-out: GI; outline: as §1
Leukemia cell = experiment: Potency index, ratio of 5-fluorouracil GI50 to compound GI50 for human leukemia cells; assay type: functional; outline: as §4
[13] = Growth inhibition of human UACC257 cells at 10 uM after 48 hrs by SRB assay relative to control; assay type: functional; conditions: UACC-257, 48 h, read-out: GI; outline: as §2
[14] = Growth inhibition of human HCC2998 cells at 10 uM after 48 hrs by SRB assay relative to control; assay type: functional; conditions: HCC 2998, 48 h, read-out: GI; outline: as §1
[15] = Growth inhibition of human 786-0 cells at 10 uM after 48 hrs by SRB assay relative to control; assay type: functional; conditions: 786-0, 48 h, read-out: GI; outline: as §1
[16] = Growth inhibition of human U251 cells at 10 uM after 48 hrs by SRB assay relative to control; assay type: functional; conditions: U-251, 48 h, read-out: GI; outline: as §2
[17] = Growth inhibition of human SKOV3 cells at 10 uM after 48 hrs by SRB assay relative to control; assay type: functional; conditions: SK-OV-3, 48 h, read-out: GI; outline: as §2
[18] = Growth inhibition of human SF539 cells at 10 uM after 48 hrs by SRB assay relative to control; assay type: functional; conditions: SF-539, 48 h, read-out: GI; outline: as §1
[19] = Growth inhibition of human SR cells at 10 uM after 48 hrs by SRB assay relative to control; assay type: functional; conditions: read-out: GI; outline: as §2
[20] = Growth inhibition of human MOLT4 cells at 10 uM after 48 hrs by SRB assay relative to control; assay type: functional; conditions: MOLT-4, 48 h, read-out: GI; outline: as §1
[21] = Growth inhibition of human melanoma cells after 48 hrs by SRB assay; assay type: functional; conditions: Melanoma cell; outline: as §3
[22] = Growth inhibition of human SF268 cells at 10 uM after 48 hrs by SRB assay relative to control; assay type: functional; conditions: SF-268, 48 h, read-out: GI; outline: as §1
Cancer cell lines [23] = experiment: Potency index, ratio of 5-fluorouracil GI50 to compound GI50 for human renal cancer cells; assay type: functional; outline: as §4
[24] = Growth inhibition of human NCI-322M cells at 10 uM after 48 hrs by SRB assay relative to control; assay type: functional; conditions: read-out: GI; outline: as §1
Cancer cell lines [25] = experiment: Potency index, ratio of 5-fluorouracil GI50 to compound GI50 for human prostate cancer cells; assay type: functional; outline: as §4
[26] = Growth inhibition of human renal cancer cells after 48 hrs by SRB assay; assay type: functional; conditions: Cancer cell lines; outline: as §3
Cancer cell lines [27] = experiment: Potency index, ratio of 5-fluorouracil GI50 to compound GI50 for human CNS cancer cells; assay type: functional; outline: as §4
[28] = Growth inhibition of human Caki1 cells at 10 uM after 48 hrs by SRB assay relative to control; assay type: functional; conditions: CAKI-1, 48 h, read-out: GI; outline: as §1
[29] = Growth inhibition of human Hs 578T cells at 10 uM after 48 hrs by SRB assay relative to control; assay type: functional; conditions: read-out: GI; outline: as §1
[30] = Growth inhibition of human SN12C cells at 10 uM after 48 hrs by SRB assay relative to control; assay type: functional; conditions: read-out: GI; outline: as §2
[31] = Growth inhibition of human MCF7 cells at 10 uM after 48 hrs by SRB assay relative to control; assay type: functional; conditions: MCF7, 48 h, read-out: GI; outline: as §1
[32] = Growth inhibition of human SK-MEL-28 cells at 10 uM after 48 hrs by SRB assay relative to control; assay type: functional; conditions: SK-MEL-28, 48 h, read-out: GI; outline: as §2
[33] = Growth inhibition of human A549 cells at 10 uM after 48 hrs by SRB assay relative to control; assay type: functional; conditions: A549, 48 h, read-out: GI; outline: as §1
[34] = Growth inhibition of human SK-MEL-5 cells at 10 uM after 48 hrs by SRB assay relative to control; assay type: functional; conditions: SK-MEL-5, 48 h, read-out: GI; outline: as §2

Question: With COc1cc(CSc2nc3ccc(C)cc3c(=O)n2-c2ccccc2)cc(OC)c1OC as the molecule, how does the inhibition of growth at 10 µM [1] read?
Answer: The inhibition of growth at 10 µM was 62.1%.

Question: What about the inhibition of growth at 10 µM [2] of the same molecule?
Answer: Its inhibition of growth at 10 µM is 75.9%.

Question: And the inhibition of growth at 10 µM [3]?
Answer: The inhibition of growth at 10 µM was 64%.

Question: And the inhibition of growth at 10 µM [4]?
Answer: Its inhibition of growth at 10 µM is 42.8%.

Question: And the GI50 [5]?
Answer: Its GI50 is 1.3 µM.

Question: What about the LC50 [5] of the same molecule?
Answer: The LC50 was greater than 100 µM.

Question: And the TGI [5]?
Answer: Its TGI is 86.3 µM.

Question: What about the inhibition of growth at 10 µM [6] of the same molecule?
Answer: The inhibition of growth at 10 µM was 84%.

Question: And the RatioGI50 (Cancer cell lines [7])?
Answer: Its RatioGI50 is 10.

Question: What about the inhibition of growth at 10 µM [8] of the same molecule?
Answer: The inhibition of growth at 10 µM was 32.1%.

Question: What about the inhibition of growth at 10 µM [9] of the same molecule?
Answer: Its inhibition of growth at 10 µM is 85.8%.

Question: What about the inhibition of growth at 10 µM [10] of the same molecule?
Answer: The inhibition of growth at 10 µM was 79.2%.

Question: And the IC50 (Dihydrofolate reductase)?
Answer: Its IC50 is 7 µM.

Question: What about the inhibition of growth at 10 µM [11] of the same molecule?
Answer: Its inhibition of growth at 10 µM is 85.7%.

Question: What about the inhibition of growth at 10 µM [12] of the same molecule?
Answer: The inhibition of growth at 10 µM was 47.2%.

Question: What about the RatioGI50 (Leukemia cell) of the same molecule?
Answer: Its RatioGI50 is 10.

Question: What about the inhibition of growth at 10 µM [13] of the same molecule?
Answer: Its inhibition of growth at 10 µM is 49.8%.

Question: And the inhibition of growth at 10 µM [14]?
Answer: The inhibition of growth at 10 µM was 50.3%.

Question: What about the inhibition of growth at 10 µM [15] of the same molecule?
Answer: The inhibition of growth at 10 µM was 62.4%.

Question: What about the inhibition of growth at 10 µM [16] of the same molecule?
Answer: The inhibition of growth at 10 µM was 61.5%.

Question: What about the inhibition of growth at 10 µM [17] of the same molecule?
Answer: Its inhibition of growth at 10 µM is 86.4%.

Question: And the inhibition of growth at 10 µM [18]?
Answer: The inhibition of growth at 10 µM was 96.5%.

Question: And the inhibition of growth at 10 µM [19]?
Answer: The inhibition of growth at 10 µM was 79.7%.

Question: And the inhibition of growth at 10 µM [20]?
Answer: The inhibition of growth at 10 µM was 78.2%.

Question: What about the GI50 [21] of the same molecule?
Answer: The GI50 was 3.9 µM.

Question: And the LC50 [21]?
Answer: Its LC50 is greater than 100 µM.

Question: And the TGI [21]?
Answer: The TGI was 82.2 µM.

Question: And the inhibition of growth at 10 µM [22]?
Answer: The inhibition of growth at 10 µM was 52.6%.

Question: And the RatioGI50 (Cancer cell lines [23])?
Answer: Its RatioGI50 is 10.

Question: What about the inhibition of growth at 10 µM [24] of the same molecule?
Answer: Its inhibition of growth at 10 µM is 52.6%.

Question: And the RatioGI50 (Cancer cell lines [25])?
Answer: Its RatioGI50 is 10.

Question: What about the GI50 [26] of the same molecule?
Answer: Its GI50 is 4.2 µM.

Question: What about the LC50 [26] of the same molecule?
Answer: Its LC50 is greater than 100 µM.

Question: What about the TGI [26] of the same molecule?
Answer: Its TGI is 76.9 µM.

Question: What about the RatioGI50 (Cancer cell lines [27]) of the same molecule?
Answer: Its RatioGI50 is 10.

Question: What about the inhibition of growth at 10 µM [28] of the same molecule?
Answer: The inhibition of growth at 10 µM was 72.4%.

Question: And the inhibition of growth at 10 µM [29]?
Answer: Its inhibition of growth at 10 µM is 71.8%.

Question: And the inhibition of growth at 10 µM [30]?
Answer: The inhibition of growth at 10 µM was 63%.

Question: And the inhibition of growth at 10 µM [31]?
Answer: The inhibition of growth at 10 µM was 80.1%.

Question: And the inhibition of growth at 10 µM [32]?
Answer: Its inhibition of growth at 10 µM is 47.9%.

Question: What about the inhibition of growth at 10 µM [33] of the same molecule?
Answer: Its inhibition of growth at 10 µM is 60.7%.

Question: And the inhibition of growth at 10 µM [34]?
Answer: Its inhibition of growth at 10 µM is 80%.
